Experiment [1] addresses T1, Inhibitor of nuclear factor kappa-B kinase subunit alpha (Homo sapiens, UniProt O15111).
T1 sequence (O15111 whole entry): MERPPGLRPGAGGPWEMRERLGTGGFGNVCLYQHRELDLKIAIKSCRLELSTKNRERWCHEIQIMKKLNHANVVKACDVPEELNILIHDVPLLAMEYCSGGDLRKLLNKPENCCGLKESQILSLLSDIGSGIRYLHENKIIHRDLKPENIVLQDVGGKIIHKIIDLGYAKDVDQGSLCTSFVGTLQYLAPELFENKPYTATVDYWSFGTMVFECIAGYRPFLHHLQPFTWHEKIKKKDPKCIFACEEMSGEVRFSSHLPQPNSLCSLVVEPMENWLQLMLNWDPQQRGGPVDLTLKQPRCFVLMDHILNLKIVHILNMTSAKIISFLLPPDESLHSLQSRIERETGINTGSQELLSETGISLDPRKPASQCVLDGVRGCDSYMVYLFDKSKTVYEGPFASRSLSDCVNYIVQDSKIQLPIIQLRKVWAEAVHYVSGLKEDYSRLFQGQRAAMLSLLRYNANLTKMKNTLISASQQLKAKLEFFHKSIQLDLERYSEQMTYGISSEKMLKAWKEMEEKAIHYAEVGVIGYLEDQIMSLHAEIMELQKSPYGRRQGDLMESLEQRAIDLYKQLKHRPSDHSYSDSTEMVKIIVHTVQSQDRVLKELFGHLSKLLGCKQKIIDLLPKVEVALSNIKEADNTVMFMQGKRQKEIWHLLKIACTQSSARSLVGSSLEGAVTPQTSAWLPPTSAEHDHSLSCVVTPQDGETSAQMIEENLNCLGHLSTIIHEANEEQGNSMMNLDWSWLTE
Kind of experiment: Inhibition of recombinant human N-terminal GST-tagged IKKalpha (1 to 745 residues) expressed in baculovirus expression system using biotinylated IkBalpha as substrate after 60 mins by DELFIA.

For experiment [2], the target named is T2, Inhibitor of nuclear factor kappa-B kinase subunit beta (Homo sapiens, UniProt O14920).
T2 sequence (O14920 whole entry): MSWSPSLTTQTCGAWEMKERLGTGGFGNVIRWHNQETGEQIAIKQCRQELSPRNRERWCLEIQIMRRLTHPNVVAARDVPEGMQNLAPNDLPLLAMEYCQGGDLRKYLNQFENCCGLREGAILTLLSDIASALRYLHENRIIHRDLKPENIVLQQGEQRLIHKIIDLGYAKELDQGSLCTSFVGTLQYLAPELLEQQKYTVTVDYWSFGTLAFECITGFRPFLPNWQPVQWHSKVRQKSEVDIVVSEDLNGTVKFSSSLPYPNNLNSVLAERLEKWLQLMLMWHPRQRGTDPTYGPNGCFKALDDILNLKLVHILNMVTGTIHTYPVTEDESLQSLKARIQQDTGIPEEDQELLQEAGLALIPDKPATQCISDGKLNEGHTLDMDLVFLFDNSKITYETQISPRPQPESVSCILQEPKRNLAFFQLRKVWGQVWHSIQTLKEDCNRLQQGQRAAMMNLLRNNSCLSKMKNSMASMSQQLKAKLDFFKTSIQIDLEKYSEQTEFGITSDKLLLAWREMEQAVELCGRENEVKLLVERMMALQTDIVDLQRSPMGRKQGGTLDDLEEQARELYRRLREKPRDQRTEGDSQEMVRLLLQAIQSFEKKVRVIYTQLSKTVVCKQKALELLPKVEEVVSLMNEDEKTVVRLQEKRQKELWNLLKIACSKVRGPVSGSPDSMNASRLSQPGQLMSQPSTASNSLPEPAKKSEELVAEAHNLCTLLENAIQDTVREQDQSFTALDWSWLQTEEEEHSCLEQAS
Kind of experiment: Inhibition of recombinant full length human IKKbeta expressed in baculovirus infected sf9 insect cells using biotinylated IkBalpha as substrate after 60 mins by DELFIA. In short, it runs like this:
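Recombinant IKKβ (37 nM) was incubated with biotinylated IκB-α (Ser32) peptide (0.375 μM) and 40 μM ATP in Tris-HCl pH 7.5 with MgCl2, EDTA, DTT and BSA for 60 min at 30 °C. The reaction was quenched with EDTA and captured on streptavidin. Detection used anti-phospho-IκBα (Ser32/36) mAb plus Eu-anti-mouse IgG, read by time-resolved fluorescence (340/615 nm). Apparent Ki was obtained via Cheng–Prusoff, n=3.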

Drawing on ChEMBL document CHEMBL4038327, “Inhibitory Kappa B Kinase α (IKKα) Inhibitors That Recapitulate Their Selectivity in Cells against Isoform-Related Biomarkers” (J Med Chem, 2017), this text covers Ki for 53 compounds.

For `N#Cc1c[nH]c2ncnc(-c3ccc(S(N)(=O)=O)cc3)c12`, the values for the Ki in experiment [1] and in experiment [2] were 2.1 µM and more than 30 µM, respectively.

With `NC(=O)c1c[nH]c2nc(N)nc(N[C@H]3CC[C@H](O)CC3)c12`, the inhibitory constant (Ki) in experiment [1] and in experiment [2] was more than 30 µM throughout.

As to `N#Cc1c[nH]c2nc(N)nc(N3CC[C@@H](O)C3)c12`, the inhibition constant Ki in experiment [1] and in experiment [2] was more than 30 µM each time.

As for `N#Cc1c[nH]c2nc(N)nc(-c3ccccc3O)c12`, the inhibitory constant (Ki) was 15 µM in experiment [1] and more than 30 µM in experiment [2].

As for `N#Cc1c[nH]c2nc(N)nc(-c3cccc(F)c3)c12`, the Ki was 7.7 µM in experiment [1] and more than 30 µM in experiment [2].

As for `Nc1nc(N[C@H]2CC[C@H](O)CC2)c2cc[nH]c2n1`, the Ki in experiment [1] and in experiment [2] was more than 30 µM throughout.

On to `N#Cc1c[nH]c2nc(N)nc(-c3ccc(C(N)=O)cc3)c12`, for which the Ki in experiment [1] is 16 µM; in experiment [2], more than 30 µM.

In the case of `N#Cc1c[nH]c2nc(N)nc(N[C@H]3CC[C@H](O)CC3)c12`, the Ki was 2 µM in experiment [1] and more than 30 µM in experiment [2].

On to `N#Cc1c[nH]c2nc(N)nc(NCCN3CCOCC3)c12`, for which the Ki in experiment [1] and in experiment [2] was more than 30 µM each time.

Consider `Nc1nc(NC2CCCCC2)c2c(C(F)(F)F)c[nH]c2n1`, for which the Ki in experiment [1] and in experiment [2] was more than 30 µM each time.

Take `CN(c1nc(N)nc2[nH]cc(C#N)c12)C1CCCCC1`: the Ki in experiment [1] and in experiment [2] was more than 30 µM throughout.

As to `N#Cc1c[nH]c2nc(N)nc(NCc3ccccc3)c12`, the inhibitory constant (Ki) in experiment [1] is 5.3 µM; in experiment [2], more than 30 µM.

Take `N#Cc1c[nH]c2nc(N)nc(-c3cccc(CO)c3)c12`: the Ki in experiment [1] worked out at 9.8 µM; in experiment [2], 4 µM.

Regarding `N#Cc1c[nH]c2nc(N)nc(-c3ccccc3F)c12`, the figures for the Ki in experiment [1] and in experiment [2] were 2 µM and more than 30 µM, respectively.

Regarding `CN1CCN(c2nc(N)nc3[nH]cc(C#N)c23)CC1`, the inhibition constant (Ki) in experiment [1] and in experiment [2] was more than 30 µM in each case.

For `Nc1nc(N2CCCCC2)c2cc[nH]c2n1`, the Ki in experiment [1] and in experiment [2] was more than 30 µM each time.

Turning to `N#Cc1c[nH]c2nc(N)nc(Nc3ccc(C(=O)O)cc3)c12`, the inhibition constant (Ki) in experiment [1] and in experiment [2] was more than 30 µM each time.

`N#Cc1c[nH]c2nc(N)nc(N3CCCCC3)c12`: the Ki in experiment [1] was 5.3 µM; in experiment [2], more than 30 µM.

For `N#Cc1c[nH]c2nc(N)nc(-c3cccc(C(N)=O)c3)c12`, the inhibition constant (Ki) in experiment [1] and in experiment [2] was more than 30 µM in each case.

In the case of `N#Cc1c[nH]c2nc(N)nc(N3CCN(c4ccccc4)CC3)c12`, the Ki in experiment [1] and in experiment [2] was more than 30 µM each time.

Turning to `N#Cc1c[nH]c2nc(N)nc(-c3ccccc3CO)c12`, the inhibitory constant (Ki) in experiment [1] and in experiment [2] was more than 30 µM throughout.

Take `N#Cc1c[nH]c2nc(N)nc(N[C@@H]3C[C@H](O)[C@@H](O)[C@H]3O)c12`: the Ki in experiment [1] is 0.8 µM; in experiment [2] it was 3.6 µM.

In the case of `CS(=O)(=O)c1ccc(-c2nc(N)nc3[nH]cc(C#N)c23)cc1`, the inhibition constant Ki in experiment [1] stood at 2.4 µM; in experiment [2], 0.3 µM.

`Cc1ccc(NS(=O)(=O)c2ccc(-c3nc(N)nc4[nH]cc(C#N)c34)cc2)cc1`: the inhibition constant (Ki) in experiment [1] came out at 16 µM; in experiment [2] it was 1.4 µM.

As to `N#Cc1c[nH]c2nc(N)nc(N3CCN(CCO)CC3)c12`, the Ki in experiment [1] and in experiment [2] was more than 30 µM in each case.

With `Nc1nc(Cl)c2cc[nH]c2n1`, the Ki in experiment [1] and in experiment [2] was more than 30 µM each time.

For the compound `N#Cc1c[nH]c2nc(N)nc(NC3CCCCC3)c12`, the Ki in experiment [1] is 1.8 µM; in experiment [2], more than 30 µM.

Take `N#Cc1c[nH]c2nc(N)nc(N3CCC(S(N)(=O)=O)CC3)c12`: the Ki in experiment [1] stood at 5.3 µM; in experiment [2], 5.9 µM.

In the case of `N#Cc1c[nH]c2nc(N)nc(N3CC[C@H](O)C3)c12`, the Ki is 6 µM in experiment [1] and more than 30 µM in experiment [2].

In the case of `N#Cc1c[nH]c2nc(N)nc(N)c12`, the inhibition constant (Ki) in experiment [1] and in experiment [2] was more than 30 µM each time.

As for `N#Cc1c[nH]c2nc(N)nc(Cl)c12`, the Ki was 4 µM in experiment [1] and more than 30 µM in experiment [2].

For the compound `N#Cc1c[nH]c2nc(N)nc(-c3ccc(O)cc3)c12`, the values for the Ki in experiment [1] and in experiment [2] were 1.6 µM and 20 µM, respectively.

Regarding `N#Cc1c[nH]c2nc(N)nc(Nc3ccccc3)c12`, the inhibitory constant (Ki) in experiment [1] is 13 µM; in experiment [2], more than 30 µM.

As to `N#Cc1c[nH]c2nc(N)nc(Nc3ccc(S(N)(=O)=O)cc3)c12`, the Ki in experiment [1] was 10 µM; in experiment [2] it was more than 30 µM.

Consider `N#Cc1c[nH]c2nc(N)nc(N3CCC[C@@H]3CO)c12`, for which the inhibition constant (Ki) in experiment [1] is 2.5 µM; in experiment [2], more than 30 µM.

Turning to `NS(=O)(=O)c1ccc(-c2ncnc3[nH]ccc23)cc1`, the results for the Ki in experiment [1] and in experiment [2] were 1.5 µM and 2.5 µM, respectively.

As to `N#Cc1c[nH]c2nc(N)nc(N3CCN(CCCO)CC3)c12`, the inhibition constant (Ki) in experiment [1] is 12.1 µM; in experiment [2], more than 30 µM.

For the compound `CNc1nc(N)nc2[nH]cc(C#N)c12`, the Ki is 13 µM in experiment [1] and more than 30 µM in experiment [2].

On to `CS(=O)(=O)Nc1ccc(-c2nc(N)nc3[nH]cc(C#N)c23)cc1`, for which the inhibitory constant (Ki) in experiment [1] stood at 1.4 µM; in experiment [2], 0.1 µM.

Regarding `N#Cc1c[nH]c2nc(N)nc(N3CCC[C@H]3CO)c12`, the Ki was 3.1 µM in experiment [1] and more than 30 µM in experiment [2].

Take `N#Cc1c[nH]c2nc(N)nc(-c3ccc(F)cc3)c12`: the figures for the inhibition constant (Ki) in experiment [1] and in experiment [2] were 10 µM and more than 30 µM, respectively.

As for `N#Cc1c[nH]c2nc(N)nc(NCC3CC3)c12`, the Ki in experiment [1] was 16 µM; in experiment [2], more than 30 µM.

Consider `N#Cc1c[nH]c2nc(N)nc(-c3cccc(O)c3)c12`, for which the figures for the Ki in experiment [1] and in experiment [2] were 2.4 µM and 3.8 µM, respectively.

For `Nc1nc(NC2CCCCC2)c2cc[nH]c2n1`, the inhibition constant Ki in experiment [1] and in experiment [2] was more than 30 µM throughout.

Turning to `N#Cc1c[nH]c2nc(N)nc(-c3ccccc3S(N)(=O)=O)c12`, the inhibition constant (Ki) in experiment [1] and in experiment [2] was more than 30 µM each time.

In the case of `N#Cc1c[nH]c2nc(N)nc(N(CCO)C3CCCCC3)c12`, the Ki in experiment [1] and in experiment [2] was more than 30 µM throughout.

For `Nc1nc(-c2ccc(S(N)(=O)=O)cc2)c2cc[nH]c2n1`, the inhibitory constant (Ki) in experiment [1] is 2.9 µM; in experiment [2], 0.61 µM.

Consider `N#Cc1c[nH]c2nc(N)nc(-c3ccccc3)c12`, for which the Ki was 1.7 µM in experiment [1] and more than 30 µM in experiment [2].

On to `N#Cc1c[nH]c2nc(N)nc(-c3cccc(S(N)(=O)=O)c3)c12`, for which the Ki is 5.3 µM in experiment [1] and 5.9 µM in experiment [2].

On to `N#Cc1c[nH]c2nc(N)nc(N3CCOCC3)c12`, for which the results for the Ki in experiment [1] and in experiment [2] were more than 30 µM and 20 µM, respectively.

As for `N#Cc1c[nH]c2nc(N)nc(-c3ccccc3C(N)=O)c12`, the inhibition constant (Ki) in experiment [1] and in experiment [2] was more than 30 µM in each case.

Turning to `CNS(=O)(=O)c1ccc(-c2nc(N)nc3[nH]cc(C#N)c23)cc1`, the Ki in experiment [1] was found to be 1.7 µM; in experiment [2], 0.4 µM.

Take `N#Cc1c[nH]c2nc(N)nc(NCCO)c12`: the results for the Ki in experiment [1] and in experiment [2] were 1.6 µM and more than 30 µM, respectively.

The Ki is a measure of affinity in units of concentration, obtained from inhibition or displacement.
